Test results reported in PubChem BioAssay AID623920 (The Scripps Research Institute Molecular Screening Center, 2012).
Where “and” joins values, the source holds several entries; their conditions need not be identical. Identical values can stand only once. Calls of active or inactive are those of the source.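 How the source made its calls: active means compounds halving RecBCD DNA-cutting activity at 52000 nM or lower IC50; inactive means the rest.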

Target: RecBCD enzyme subunit RecC (Escherichia coli (strain K12)) + RecBCD enzyme subunit RecB (Escherichia coli (strain K12)) (UniProt P07648+P08394)
Assay: purified RecBCD nuclease inhibitors, dose response, counter-screen for AddAB inhibitor project, biochemical, radioactivity readout, powder samples (AID 623920)
Conditions: [3H] dsDNA nuclease, TCA-soluble radioactivity
How it was run: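 System: Purified Escherichia coli RecBCD helicase-nuclease enzyme | Input: RecBCD enzyme at 0.15 units (4.5 nM) per reaction | Medium: pH 8.5 Tris, MgCl2, ATP | Replication: Triplicate | Read-out: IC50 from percent RecBCD activity | Schedule: Reaction 20 min, 37 °C | Technique: TCA-soluble radioactivity by scintillation | Control set: Enzyme-free background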

RecBCD enzyme subunit RecC (Escherichia coli (strain K12)) + RecBCD enzyme subunit RecB (Escherichia coli (strain K12)), sequence (P07648 whole entry, looked up): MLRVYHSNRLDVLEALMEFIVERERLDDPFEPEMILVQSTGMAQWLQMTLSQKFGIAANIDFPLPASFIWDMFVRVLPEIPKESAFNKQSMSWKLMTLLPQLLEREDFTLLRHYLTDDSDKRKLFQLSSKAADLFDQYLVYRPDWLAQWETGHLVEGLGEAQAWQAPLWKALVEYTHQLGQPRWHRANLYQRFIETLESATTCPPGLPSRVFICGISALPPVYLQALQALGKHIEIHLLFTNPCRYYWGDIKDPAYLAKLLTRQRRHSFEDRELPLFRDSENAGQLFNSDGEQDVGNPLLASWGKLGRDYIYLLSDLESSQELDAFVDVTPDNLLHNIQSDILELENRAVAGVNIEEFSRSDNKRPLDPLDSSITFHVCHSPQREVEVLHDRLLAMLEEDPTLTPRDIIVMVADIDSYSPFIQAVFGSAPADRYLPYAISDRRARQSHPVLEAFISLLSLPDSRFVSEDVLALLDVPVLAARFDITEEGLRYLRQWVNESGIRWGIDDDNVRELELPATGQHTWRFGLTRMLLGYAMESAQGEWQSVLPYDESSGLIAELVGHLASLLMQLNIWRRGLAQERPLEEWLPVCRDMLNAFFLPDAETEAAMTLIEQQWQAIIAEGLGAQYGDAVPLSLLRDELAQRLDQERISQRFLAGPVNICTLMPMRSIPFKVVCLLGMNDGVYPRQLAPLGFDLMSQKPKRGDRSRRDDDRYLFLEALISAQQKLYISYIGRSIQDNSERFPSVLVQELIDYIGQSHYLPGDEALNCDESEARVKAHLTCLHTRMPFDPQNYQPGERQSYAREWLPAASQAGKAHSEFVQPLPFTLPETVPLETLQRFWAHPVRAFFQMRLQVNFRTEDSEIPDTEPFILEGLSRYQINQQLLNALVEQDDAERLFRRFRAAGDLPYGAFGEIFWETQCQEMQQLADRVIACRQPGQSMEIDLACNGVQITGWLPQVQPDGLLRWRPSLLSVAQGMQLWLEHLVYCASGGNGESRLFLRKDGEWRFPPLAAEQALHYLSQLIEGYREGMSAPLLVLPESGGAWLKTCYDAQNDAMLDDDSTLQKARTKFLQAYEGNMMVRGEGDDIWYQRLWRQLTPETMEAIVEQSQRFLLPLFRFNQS
RecBCD enzyme subunit RecC (Escherichia coli (strain K12)) + RecBCD enzyme subunit RecB (Escherichia coli (strain K12)), sequence (P08394 whole entry, looked up): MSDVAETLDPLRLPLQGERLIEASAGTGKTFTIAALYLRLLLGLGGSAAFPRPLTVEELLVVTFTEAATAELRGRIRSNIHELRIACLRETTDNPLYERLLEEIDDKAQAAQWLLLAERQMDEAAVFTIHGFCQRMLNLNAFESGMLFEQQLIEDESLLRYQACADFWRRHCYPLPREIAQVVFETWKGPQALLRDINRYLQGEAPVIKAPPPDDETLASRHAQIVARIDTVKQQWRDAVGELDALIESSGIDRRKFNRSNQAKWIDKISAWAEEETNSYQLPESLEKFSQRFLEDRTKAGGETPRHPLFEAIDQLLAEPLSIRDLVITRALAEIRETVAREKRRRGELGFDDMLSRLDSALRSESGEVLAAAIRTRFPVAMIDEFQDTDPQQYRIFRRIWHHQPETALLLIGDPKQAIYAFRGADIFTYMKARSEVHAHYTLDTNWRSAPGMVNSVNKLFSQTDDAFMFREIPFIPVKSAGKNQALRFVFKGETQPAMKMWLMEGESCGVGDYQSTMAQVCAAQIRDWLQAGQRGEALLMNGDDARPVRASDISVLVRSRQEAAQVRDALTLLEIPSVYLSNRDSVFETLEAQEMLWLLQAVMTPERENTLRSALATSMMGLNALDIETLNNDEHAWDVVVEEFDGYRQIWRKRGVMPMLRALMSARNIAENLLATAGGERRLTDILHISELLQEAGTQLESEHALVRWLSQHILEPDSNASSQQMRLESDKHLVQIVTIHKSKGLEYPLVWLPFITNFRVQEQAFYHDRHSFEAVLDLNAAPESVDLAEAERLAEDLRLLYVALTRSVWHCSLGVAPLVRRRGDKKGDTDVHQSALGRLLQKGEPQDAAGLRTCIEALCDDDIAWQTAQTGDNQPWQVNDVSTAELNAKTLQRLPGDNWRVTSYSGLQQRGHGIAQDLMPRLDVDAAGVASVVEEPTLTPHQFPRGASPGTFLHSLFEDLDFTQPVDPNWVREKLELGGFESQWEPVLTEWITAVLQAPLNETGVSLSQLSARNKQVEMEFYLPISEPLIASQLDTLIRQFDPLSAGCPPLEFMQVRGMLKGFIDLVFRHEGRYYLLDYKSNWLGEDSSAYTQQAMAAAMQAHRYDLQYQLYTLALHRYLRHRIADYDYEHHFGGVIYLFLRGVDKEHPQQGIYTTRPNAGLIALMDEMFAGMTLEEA

IC50	Compound
inactive	CCn1cc(C(=O)O)c(=O)c2cnc(N3CCN(C(=S)NC4CC5CCC4C5)CC3)nc21 (stereo unspecified)
20 µM	CCn1cc(C(=O)O)c(=O)c2cnc(N3CCN(C(=S)NCc4ccccc4)CC3)nc21
> 100 µM (inactive)	CC(=O)Nc1ccc2nc(NC(=O)c3ccc([N+](=O)[O-])o3)sc2c1
> 100 µM (inactive)	N#Cc1c(NC(=O)c2cccc(F)c2)sc2c1CCCC2
22 µM	COC(=O)c1c(-c2ccccc2)csc1NC(=O)c1cnccn1
11 µM	CCn1cc(C(=O)O)c(=O)c2cnc(N3CCN(C(=S)Nc4ccc(Cl)cc4)CC3)nc21
> 100 µM (inactive)	O=C(Nc1ncccn1)c1ccc([N+](=O)[O-])o1
> 100 µM (inactive)	N#Cc1c(NC(=O)c2ccccc2C(=O)O)sc2c1CCCC2
> 100 µM (inactive)	Cc1ccc(C(=O)Nc2sc3c(c2C#N)CCCCC3)o1
3 µM	CCn1cc(C(=O)O)c(=O)c2cc(F)c(N3CCN(C(=S)Nc4cccc(C(F)(F)F)c4)CC3)cc21
> 100 µM (inactive)	N#Cc1c(NC(=O)c2ccc(-c3ccccc3[N+](=O)[O-])o2)sc2c1CCCC2
inactive	CNC(=O)c1c(NC(=O)c2nc(SCc3ccccc3)ncc2Cl)sc2c1CCCC2
4 µM	CCn1cc(C(=O)O)c(=O)c2cnc(N3CCN(C(=S)Nc4cccc(C(F)(F)F)c4)CC3)nc21
9 µM	CCn1cc(C(=O)O)c(=O)c2cnc(N3CCN(C(=S)NC(=O)c4cccc(C)c4)CC3)nc21
inactive	N#Cc1c(NC(=O)c2ccco2)sc2c1CCC2

The remaining lines, values behind:

Compound	IC50
CCn1cc(C(=O)O)c(=O)c2cc(F)c(N3CCN(C(=S)Nc4ccccc4C(F)(F)F)CC3)cc21	40 µM
O=C(Nc1cccc(NC(=O)c2ccccc2Cl)c1)c1ccc([N+](=O)[O-])o1	> 100 µM (inactive)
Cc1cccnc1NC(=O)c1ccc([N+](=O)[O-])o1	> 100 µM (inactive)
O=C(OCC(=O)c1cccs1)c1ccc([N+](=O)[O-])o1	> 100 µM (inactive)
O=C(NCc1cccnc1)c1ccc([N+](=O)[O-])o1	> 100 µM (inactive)
O=C(Nc1ccc(N2CCOCC2)cc1)c1ccc([N+](=O)[O-])o1	> 100 µM (inactive)
CCn1cc(C(=O)O)c(=O)c2cnc(N3CCN(C(=S)Nc4ccccc4C(F)(F)F)CC3)nc21	13 µM and 40 µM
N#Cc1c(NC(=O)c2ccccc2)sc2c1CCC2	> 100 µM (inactive)
C=CCn1c(Sc2ncc([N+](=O)[O-])s2)n[nH]c1=O	> 166 µM (inactive)
NC(=O)c1ccsc1NC(=O)COC(=O)c1ccc([N+](=O)[O-])o1	> 100 µM (inactive)
N#Cc1c(NC(=O)c2cnccn2)sc2c1CCCC2	33 µM and 42 µM
CCn1cc(C(=O)O)c(=O)c2cnc(N3CCN(C(=S)NC(C)c4ccccc4)CC3)nc21 (stereo unspecified)	18 µM
Cc1ccc2nc(/C(C#N)=C\c3ccc([N+](=O)[O-])o3)[nH]c2c1	> 100 µM (inactive)
N#Cc1c(NC(=O)c2ccc([N+](=O)[O-])o2)sc2c1CCC2	51 µM
CC1(C)Cc2c(sc(NC(=O)c3ccco3)c2C#N)CO1	> 100 µM (inactive)
Cc1sc(NC(=O)c2ccc(Br)o2)c(C#N)c1C	47 µM
